Sampled rows, rich in hits. Any-hit rate of the full collection: about 3.5%.
MITF TRPM1 HTS = activators of MITF-driven TRPM1 promoter reporter, primary screen, cell-based, SK-MEL-5, luciferase, single point; SK-MEL-5 TRPM1-promoter luciferase, 24 h; % of positive control, neutral wells = 0; activation, % at 12.5 µM; actives 0.75% (n = 300,000);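 active = mean activation of at least 80% with every replicate also reaching 80%; inconclusive = mean reaches 80% but some replicate falls short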;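 note: 0% = neutral control wells and 100% = parthenolide positive control wells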
Wnt act = Wnt/beta-catenin pathway activators, primary screen, cell-based, plate reader, single point | Wnt/beta-catenin reporter cell assay, activator | activation, % at 9.35 µM | actives 1.2% (n = 300,000); in the data active = activation above about 30%, passing the limit was not always enough; inconclusive = no clear call, values can overlap the other calls;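 note: 0% = neutral control wells and 100% = positive control wells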
ERAP1 HTS inh = human ERAP1 aminopeptidase inhibitors, primary screen, biochemical, single point, plate reader. recombinant ERAP1, Leu-AMC fluorescence, 60 min. actives 0.15% (n = 340,000). Endoplasmic reticulum aminopeptidase 1 (Homo sapiens), Q9NZ08. inhibition, % at 10.7 µM;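 active = mean replicate inhibition of at least 30%, or all replicates individually reaching that 30% level; inactive = mean below 30% and not every replicate reaching it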;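 note: 0% = neutral control wells and 100% = L-leucinethiol positive control wells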
Target sequence (Q9NZ08 whole entry, looked up): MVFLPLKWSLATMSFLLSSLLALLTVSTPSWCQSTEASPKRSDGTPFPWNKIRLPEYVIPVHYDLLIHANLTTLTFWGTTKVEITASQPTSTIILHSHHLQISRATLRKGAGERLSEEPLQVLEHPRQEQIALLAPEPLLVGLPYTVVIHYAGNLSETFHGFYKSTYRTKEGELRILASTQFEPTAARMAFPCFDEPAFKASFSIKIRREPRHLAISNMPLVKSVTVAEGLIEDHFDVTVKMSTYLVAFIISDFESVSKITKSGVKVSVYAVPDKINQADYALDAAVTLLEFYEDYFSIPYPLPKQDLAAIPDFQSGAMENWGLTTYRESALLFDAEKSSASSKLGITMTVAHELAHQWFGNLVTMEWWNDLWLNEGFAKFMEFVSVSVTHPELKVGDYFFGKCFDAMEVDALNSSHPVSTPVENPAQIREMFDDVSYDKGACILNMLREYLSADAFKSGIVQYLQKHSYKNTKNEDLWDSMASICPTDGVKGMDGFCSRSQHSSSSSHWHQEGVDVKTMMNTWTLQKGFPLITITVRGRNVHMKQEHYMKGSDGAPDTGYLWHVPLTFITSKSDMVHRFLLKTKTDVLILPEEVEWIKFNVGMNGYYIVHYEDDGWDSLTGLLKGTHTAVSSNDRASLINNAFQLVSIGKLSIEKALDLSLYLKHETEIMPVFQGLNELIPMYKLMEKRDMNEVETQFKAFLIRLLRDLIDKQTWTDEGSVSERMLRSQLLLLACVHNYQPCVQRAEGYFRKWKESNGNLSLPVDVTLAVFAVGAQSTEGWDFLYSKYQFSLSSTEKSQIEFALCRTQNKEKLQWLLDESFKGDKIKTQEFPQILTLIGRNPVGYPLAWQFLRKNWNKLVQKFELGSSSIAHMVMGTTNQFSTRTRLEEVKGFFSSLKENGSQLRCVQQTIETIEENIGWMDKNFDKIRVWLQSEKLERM
Env fusion inh = inhibitors of HIV-1 Env-driven cell-cell fusion, primary screen, HeLa-JRFL effector, CEM21 target cells, luciferase; actives 1.1% (n = 360,000); inhibition, % at 12.3 µM;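 active = mean replicate inhibition score of at least 50 and every replicate individually at or above 50; inconclusive = only one of the two criteria met; inactive = mean below 50 and not all replicates reaching 50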;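 note: 0% = plate neutral controls and 100% = maraviroc near 300 nM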
esBAF inh = Bmi1 luciferase reporter increase in mESCs, primary screen, esBAF inhibitor project, mouse ES cells, Bmi1 luciferase knock-in, single point. reporter increase, % at 12.5 µM. 24 h; 100% = twice the neutral-well signal. actives 2% (n = 350,000); in the data active = activation above about 40%; inconclusive = no clear call, values can overlap the other calls;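 note: 0% = median of the plate's neutral control wells and 100% = double that signal; a rise in the Bmi1 reporter signal indicates esBAF inhibition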
Cneo AK release = Cryptococcus neoformans cell lysis inducers, primary screen, AK release luminescence, single concentration | lysis activity, % at 15 µM | C. neoformans lysis, adenylate kinase release luminescence, 4 h; normalised: neutral wells 0, clomiphene wells 100 | AID 651654, 2012 | actives 0.2% (n = 360,000);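 active = mean lysis activity across replicates of at least 80%, whatever share of replicates individually reach that level; inactive = mean lysis activity below 80%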
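Material – Cryptococcus neoformans yeast cells · Quantity – 5 × 10^6 yeast cells/mL · Buffer or medium – YPD medium · Compound – single dose · Timing – 4 h static compound exposure, 37 °C, read 1 h post-reagent · Signal – adenylate kinase release luminescence · Read-out basis – lysis from increased AK signal · Benchmarks – Clomiphene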
The depositor's hits bear a star; [ ] = another dose, or the depositor's remark.

O=C(/C=C/c1ccccc1)NCCc1ccccc1 was read as Wnt act 1, esBAF inh 89* and Cneo AK release -1.
`C=CCSc1nncn1/N=C/c1ccc(OC)cc1` gave MITF TRPM1 HTS 92*, Wnt act 27 and Env fusion inh -319.
For CCc1c(O)nc(SCC(=O)Nc2ccccc2)n(-c2ccccc2)c1=O the results were MITF TRPM1 HTS 2, Wnt act 0, ERAP1 HTS inh -4, esBAF inh 1 and Cneo AK release 5.
O=C(C1CCC1)N1[C@@H](CO)[C@@H](c2ccccc2)C12CN(Cc1cccc(Cl)c1)C2 was read as ERAP1 HTS inh 4 and Env fusion inh 26[16.7 µM].
For COc1ccc(NC(=S)NC(=O)c2ccccc2Cl)cc1 the results were MITF TRPM1 HTS inconclusive, ERAP1 HTS inh -2, Env fusion inh -40, esBAF inh 62* and Cneo AK release 3.
Screening Cc1ccccc1NC(=O)C(=O)Nc1ccccc1C returned MITF TRPM1 HTS 43, Wnt act 27, ERAP1 HTS inh -2, Env fusion inh -58, esBAF inh 45* and Cneo AK release -2.
CC(=O)Nc1ccc(NC(=O)COc2ccc(-c3ccc(C#N)cc3)cc2)cc1 was read as MITF TRPM1 HTS 21, Wnt act 0, ERAP1 HTS inh -2, Env fusion inh 4, esBAF inh -7 and Cneo AK release -3.
Screening CN1CCN(C(=O)C[C@@H]2C[C@H]3c4cc(NS(C)(=O)=O)ccc4O[C@H]3[C@@H](CO)O2)CC1 returned ERAP1 HTS inh -3, Env fusion inh 20[16.7 µM], esBAF inh 4 and Cneo AK release -1.
`O=C(O)c1ccccc1C(=O)Nc1ccccn1` gave MITF TRPM1 HTS -10, Wnt act -5, Env fusion inh -17, esBAF inh 5 and Cneo AK release -1.
`CC(=O)c1sc(NC(=O)c2ccccc2C)nc1C` gave MITF TRPM1 HTS 67, Wnt act 9, ERAP1 HTS inh 5, Env fusion inh -21, esBAF inh 76* and Cneo AK release 4.
`COc1ccc(N/C=C/C(=O)c2ccc(OC)c(OC)c2)cc1` gave MITF TRPM1 HTS 15, Wnt act 21, Env fusion inh 11, esBAF inh 25 and Cneo AK release -3.
Cc1c(-c2nc(N)nc(Nc3ccccc3F)n2)oc2ccccc12 was read as MITF TRPM1 HTS 122*, Env fusion inh -391, esBAF inh 48* and Cneo AK release -1.
Screening c1ccc(Nc2scc(-c3ccccc3)[n+]2Cc2ccco2)cc1 returned MITF TRPM1 HTS 72, Wnt act 53* and Env fusion inh -89.
For CO[C@H]1CN(C)C(=O)c2cc(C#N)ccc2OC[C@H]2O[C@@H](CC[C@H]2OC)CCN(C)C(=O)[C@H]1C the results were ERAP1 HTS inh 0, Env fusion inh 5[16.7 µM], esBAF inh -2 and Cneo AK release -3.
For CCOc1ccc(-c2cc(CCCC(=O)Nc3cccc(OC)c3)no2)cc1 the results were MITF TRPM1 HTS -65, Wnt act -8, ERAP1 HTS inh 2, Env fusion inh 76*, esBAF inh -60 and Cneo AK release 0.
For CC(=O)Nc1ccc(S(=O)(=O)N(C)Cc2ccccc2)cc1 the results were MITF TRPM1 HTS 1, Wnt act -3, ERAP1 HTS inh 1 and Env fusion inh -4.
For C[C@H](CO)N1C[C@H](C)[C@H](CN(C)C(=O)CCCN(C)C)OCCCC[C@H](C)Oc2ccc(NS(=O)(=O)c3ccccc3)cc2C1=O the results were ERAP1 HTS inh 1, Env fusion inh -15[16.7 µM], esBAF inh -5 and Cneo AK release 2.
CC=Cc1ccc2n(c1=O)C[C@H]1[C@H](CO)[C@@H](C(=O)NCCC)[C@@H]2N1C(=O)C1CC1 (mixture of isomers) was read as ERAP1 HTS inh -1, esBAF inh -3 and Cneo AK release -5.
Screening CCC12CN(S(=O)(=O)c3ccc(C)cc3)CC(CC)(CN(S(=O)(=O)c3ccc(C)cc3)C1)C2=O returned MITF TRPM1 HTS -19, Env fusion inh 109*, esBAF inh -4 and Cneo AK release -1.
Screening Fc1ccc(-c2nc3c4ccccc4ccn3c2Cc2ccsc2)cc1 returned Wnt act 12, ERAP1 HTS inh 1, Env fusion inh 57*, esBAF inh 23 and Cneo AK release -1.
COC(=O)c1cnn(-c2nc(-c3ccccc3)cs2)c1N was read as MITF TRPM1 HTS 66, Wnt act 12, ERAP1 HTS inh -1, Env fusion inh -58, esBAF inh 65* and Cneo AK release -1.
CC1CC(C)CN(CCCNC(=O)c2ccc3nc(N4CCCCC4)sc3c2)C1 (stereo unspecified) was read as Wnt act -4, ERAP1 HTS inh 4, Env fusion inh -29, esBAF inh 55* and Cneo AK release -9.
For O=[N+]([O-])c1ccc2[nH]c(O)c(N=Nc3ccc(F)cc3)c2c1 the results were Wnt act -2, ERAP1 HTS inh -1, Env fusion inh -18, esBAF inh -5 and Cneo AK release 6.
`COCC(=O)N1CC(=O)N2[C@@H](CO)[C@H](c3ccc(C#CC4CCCCC4)cc3)[C@@H]2C1` gave ERAP1 HTS inh 6.
Screening C[C@H]1CN([C@@H](C)CO)C(=O)c2cccc(NC(=O)c3cnccn3)c2O[C@H]1CN(C)S(=O)(=O)c1ccc(Cl)cc1 returned Env fusion inh 4[16.7 µM] and esBAF inh 4.
CCOC(=O)Cc1n[nH]c(=O)c2ccccc12 was read as MITF TRPM1 HTS 1, Wnt act -10, ERAP1 HTS inh 1, Env fusion inh -7, esBAF inh -1 and Cneo AK release 1.
`COC(=O)[C@H]1[C@H](CO)[C@H]2Cn3c(ccc(-c4ccc(F)cc4)c3=O)[C@H]2N1C` gave ERAP1 HTS inh 3, esBAF inh 31 and Cneo AK release -2.
Cc1c(C(=O)NC2CCOC2)oc2c(F)cccc12 (stereo unspecified) was read as MITF TRPM1 HTS inconclusive, Wnt act 1, ERAP1 HTS inh 1, Env fusion inh -62, esBAF inh 70* and Cneo AK release -1.
Cc1nc(N2CCN(c3ccccc3)CC2)nc2c1C(=O)CC(c1ccccc1)C2 (stereo unspecified) was read as MITF TRPM1 HTS 5, Wnt act -6, Env fusion inh 64*, esBAF inh 1 and Cneo AK release 1.
Cc1c(CC(=O)N[C@H](C(=O)O)C(C)C)c(=O)oc2cc3c(cc12)CCC(C)(C)O3 was read as MITF TRPM1 HTS 60, Wnt act 35*, ERAP1 HTS inh 4, Env fusion inh -35, esBAF inh 61* and Cneo AK release 2.
`Cc1ccccc1-c1cc(=O)c2ccccc2o1` gave MITF TRPM1 HTS 1, Wnt act 5, Env fusion inh -47, esBAF inh 23 and Cneo AK release 0.

Source: PubChem (Broad Institute)
